Test results taken from ChEMBL document CHEMBL4689842, “EUbOPEN Chemogenomics Library wave 1” (2021).
“And” between values parts separate entries of the source, which are not always exact repeats. Equal values may be shown once.

Columns and labels:
HEK-293T = experiment: Multiplex assay against HEK293T; format: toxicity, cell-based; settings: human;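 as to Population Tubulin-Different-Phenotype (%): share of the cells with healthy nuclei that show this phenotype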
Outline: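 On a CQ1 microscope at 37°C and 5% CO2, live cells were imaged after compound addition. They had been stained at seeding with Hoechst33342, BioTracker Green Microtubule Cytoskeleton Dye, MitoTracker Red and Annexin V Alexa Fluor 680. CellPathfinder machine-learning gating assigned cells to Hoechst high-intensity objects or normal cells, normal cells to healthy, pyknosed or fragmented nuclei, and pyknosed cells to mitotic or apoptotic. Tubulin, mitochondrial-mass and membrane-permeability phenotypes are per cents of healthy-nucleus cells.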

Fibroblast = experiment: Incucyte cell viability with human fibroblast; format: toxicity, cell-based; settings: 10 µM, compound concentration 10 uM; also: filed as whole numbers so only -1 and 0 and 1 occur
[1] = 12 h, 1 µM, compound concentration 1 uM, replicate 1
[2] = 12 h, 1 µM, compound concentration 1 uM, replicate 2
[3] = 12 h, 10 µM, compound concentration 10 uM, replicate 1
[4] = 12 h, 10 µM, compound concentration 10 uM, replicate 2
[5] = 24 h, 1 µM, compound concentration 1 uM, replicate 1
[6] = 24 h, 1 µM, compound concentration 1 uM, replicate 2
[7] = 24 h, 10 µM, compound concentration 10 uM, replicate 1
[8] = 24 h, 10 µM, compound concentration 10 uM, replicate 2
[9] = 48 h, 10 µM, compound concentration 10 uM, replicate 1
[10] = 48 h, 10 µM, compound concentration 10 uM, replicate 2

SMILES: COc1cc(N2CCC(N(C)C)CC2)ccc1Nc1ncc(Cl)c(Nc2ccccc2P(C)(C)=O)n1
- Population Apoptotic (%) (HEK-293T; [1]): 16%
- Population Fragmented Nuclei (%) (HEK-293T; [1]): 19%
- Population Healthy Nuclei (%) (HEK-293T; [1]): 61%
- Population Hoechst High Intensity Objects (%) (HEK-293T; [1]): 14%
- Population Membrane Permeable-Phenotype (%) (HEK-293T; [1]): 1%
- Population Mitochondria Different-Phenotype (%) (HEK-293T; [1]): 9%
- Population Mitotic Cells (%) (HEK-293T; [1]): 83%
- Population Normal (%) (HEK-293T; [1]): 85%
- Population Pyknosed Nuclei (%) (HEK-293T; [1]): 18%
- Population Tubulin-Different-Phenotype (%) (HEK-293T; [1]): 7%
- Total Cell Count (HEK-293T; [1]): 684
- Population Apoptotic (%) (HEK-293T; [2]): 14%
- Population Fragmented Nuclei (%) (HEK-293T; [2]): 8%
- Population Healthy Nuclei (%) (HEK-293T; [2]): 84%
- Population Hoechst High Intensity Objects (%) (HEK-293T; [2]): 5%
- Population Mitochondria Different-Phenotype (%) (HEK-293T; [2]): 19%
- Population Mitotic Cells (%) (HEK-293T; [2]): 85%
- Population Normal (%) (HEK-293T; [2]): 94%
- Population Pyknosed Nuclei (%) (HEK-293T; [2]): 6%
- Population Tubulin-Different-Phenotype (%) (HEK-293T; [2]): 21%
- Total Cell Count (HEK-293T; [2]): 1309
- Population Fragmented Nuclei (%) (HEK-293T; [3]): 10% and 13%
- Population Healthy Nuclei (%) (HEK-293T; [3]): 23% and 51%
- Population Hoechst High Intensity Objects (%) (HEK-293T; [3]): 21% and 20%
- Population Membrane Permeable-Phenotype (%) (HEK-293T; [3]): 0% and 6%
- Population Mitotic Cells (%) (HEK-293T; [3]): 29% and 78%
- Population Normal (%) (HEK-293T; [3]): 78% and 79%
- Population Pyknosed Nuclei (%) (HEK-293T; [3]): 66% and 35%
- Population Tubulin-Different-Phenotype (%) (HEK-293T; [3]): 97% and 54%
- Total Cell Count (HEK-293T; [3]): 211 and 606
- Population Fragmented Nuclei (%) (HEK-293T; [4]): 3%
- Population Hoechst High Intensity Objects (%) (HEK-293T; [4]): 12% and 9%
- Population Membrane Permeable-Phenotype (%) (HEK-293T; [4]): 3%
- Population Mitochondria Different-Phenotype (%) (HEK-293T; [4]): 86% and 54%
- Population Mitotic Cells (%) (HEK-293T; [4]): 41% and 87%
- Population Normal (%) (HEK-293T; [4]): 87% and 90%
- Population Tubulin-Different-Phenotype (%) (HEK-293T; [4]): 100% and 85%
- Population Apoptotic (%) (HEK-293T; [5]): 14%
- Population Fragmented Nuclei (%) (HEK-293T; [5]): 17%
- Population Healthy Nuclei (%) (HEK-293T; [5]): 69%
- Population Hoechst High Intensity Objects (%) (HEK-293T; [5]): 9%
- Population Membrane Permeable-Phenotype (%) (HEK-293T; [5]): 5%
- Population Mitochondria Different-Phenotype (%) (HEK-293T; [5]): 8%
- Population Mitotic Cells (%) (HEK-293T; [5]): 85%
- Population Normal (%) (HEK-293T; [5]): 90%
- Population Pyknosed Nuclei (%) (HEK-293T; [5]): 12%
- Population Tubulin-Different-Phenotype (%) (HEK-293T; [5]): 14%
- Total Cell Count (HEK-293T; [5]): 667
- Population Apoptotic (%) (HEK-293T; [6]): 12%
- Population Fragmented Nuclei (%) (HEK-293T; [6]): 20%
- Population Healthy Nuclei (%) (HEK-293T; [6]): 77%
- Population Hoechst High Intensity Objects (%) (HEK-293T; [6]): 4%
- Population Membrane Permeable-Phenotype (%) (HEK-293T; [6]): 3%
- Population Mitochondria Different-Phenotype (%) (HEK-293T; [6]): 4%
- Population Mitotic Cells (%) (HEK-293T; [6]): 87%
- Population Normal (%) (HEK-293T; [6]): 95%
- Population Pyknosed Nuclei (%) (HEK-293T; [6]): 2%
- Population Tubulin-Different-Phenotype (%) (HEK-293T; [6]): 19%
- Total Cell Count (HEK-293T; [6]): 2108
- Population Apoptotic (%) (HEK-293T; [7]): 74% and 37%
- Population Fragmented Nuclei (%) (HEK-293T; [7]): 12% and 14%
- Population Healthy Nuclei (%) (HEK-293T; [7]): 31% and 55%
- Population Hoechst High Intensity Objects (%) (HEK-293T; [7]): 24% and 22%
- Population Membrane Permeable-Phenotype (%) (HEK-293T; [7]): 1% and 7%
- Population Mitochondria Different-Phenotype (%) (HEK-293T; [7]): 98% and 51%
- Population Mitotic Cells (%) (HEK-293T; [7]): 25% and 62%
- Population Normal (%) (HEK-293T; [7]): 75% and 77%
- Population Pyknosed Nuclei (%) (HEK-293T; [7]): 55% and 30%
- Population Tubulin-Different-Phenotype (%) (HEK-293T; [7]): 98% and 73%
- Total Cell Count (HEK-293T; [7]): 229 and 561
- Population Fragmented Nuclei (%) (HEK-293T; [8]): 7% and 5%
- Population Hoechst High Intensity Objects (%) (HEK-293T; [8]): 19% and 9%
- Population Membrane Permeable-Phenotype (%) (HEK-293T; [8]): 0% and 10%
- Population Mitochondria Different-Phenotype (%) (HEK-293T; [8]): 95% and 60%
- Population Normal (%) (HEK-293T; [8]): 80% and 90%
- Population Tubulin-Different-Phenotype (%) (HEK-293T; [8]): 95% and 93%
- Population Apoptotic (%) (HEK-293T; [9]): 77%
- Population Fragmented Nuclei (%) (HEK-293T; [9]): 18%
- Population Healthy Nuclei (%) (HEK-293T; [9]): 34%
- Population Hoechst High Intensity Objects (%) (HEK-293T; [9]): 23%
- Population Membrane Permeable-Phenotype (%) (HEK-293T; [9]): 0%
- Population Mitochondria Different-Phenotype (%) (HEK-293T; [9]): 100%
- Population Mitotic Cells (%) (HEK-293T; [9]): 22%
- Population Normal (%) (HEK-293T; [9]): 76%
- Population Pyknosed Nuclei (%) (HEK-293T; [9]): 47%
- Population Tubulin-Different-Phenotype (%) (HEK-293T; [9]): 100%
- Total Cell Count (HEK-293T; [9]): 239
- Population Apoptotic (%) (HEK-293T; [10]): 91%
- Population Fragmented Nuclei (%) (HEK-293T; [10]): 8%
- Population Healthy Nuclei (%) (HEK-293T; [10]): 17%
- Population Hoechst High Intensity Objects (%) (HEK-293T; [10]): 17%
- Population Mitochondria Different-Phenotype (%) (HEK-293T; [10]): 90%
- Population Mitotic Cells (%) (HEK-293T; [10]): 8%
- Population Normal (%) (HEK-293T; [10]): 82%
- Population Pyknosed Nuclei (%) (HEK-293T; [10]): 74%
- Population Tubulin-Different-Phenotype (%) (HEK-293T; [10]): 85%
- Total Cell Count (HEK-293T; [10]): 147
- Growth Rate (Fibroblast; 0 h, replicate number 2, timepoint 0 hours): 0
- Growth Rate (Fibroblast; 6 h, replicate number 1, timepoint 6 hours): 1
- Growth Rate (Fibroblast; 12 h, replicate number 1, timepoint 12 hours): 0
- Growth Rate (Fibroblast; 12 h, replicate number 2, timepoint 12 hours): 1
- Growth Rate (Fibroblast; 18 h, replicate number 1, timepoint 18 hours): 0
- Growth Rate (Fibroblast; 18 h, replicate number 2, timepoint 18 hours): 1
- Growth Rate (Fibroblast; 24 h, replicate number 1, timepoint 24 hours): 0
